Laboratory results reported in article PMC8602434 (Drugs in R&D, 2021).

Tests used:
Assay type in all cases: in vivo
[1] = Rat 28-day toxicology study with toxicokinetic analysis, sc
In short: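 Male and female CD Sprague Dawley rats (233–264 g male, 172–201 g female). 28-day toxicology study (70 per sex) with daily sc dosing at 0, 1.0, 5.0 or 25.0 mg/kg/day. Blood drawn via sublingual vein, three animals per sex per dose at each time point. Noncompartmental analysis of mean concentration–time data gave AUClast, Cmax, tmax and t½.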

[2] = Mouse pharmacokinetics, single sc or iv dose, plasma LC-MS; conditions: for AUC∞: plasma LC-MS
[3] = Dog 28-day toxicology study with pharmacokinetic analysis, sc
[4] = Healthy volunteers, single-dose arm, sc; conditions: human; for half-life: t½
In short: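 Double-blind single abdominal sc injection at 0.1, 0.5, 1, 3 or 5 mg versus placebo. Cohorts of six or eight subjects; the 0.1 mg cohort had 4 active and 2 placebo. Serial blood sampling to 48 h post-dose. Plasma assayed by validated bioanalytical method. Noncompartmental analysis: Cmax, tmax, t½, AUC (linear trapezoidal to last quantifiable concentration), AUC∞, CL/F. AEs recorded.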

[5] = both, plasma, sc, 0.1 mg, single 0.1 mg sc, mean (SD), n=4
[6] = both, plasma, sc, 0.5 mg, single 0.5 mg sc, mean (SD), n=4
[7] = both, plasma, sc, 1 mg, single 1.0 mg sc, mean (SD), n=6
[8] = both, plasma, sc, 3 mg, single 3.0 mg sc, median, n=6
[9] = both, plasma, sc, 5 mg, single 5.0 mg sc, mean (SD), n=6
[10] = single 0.1 mg sc, geometric mean, n=4

CCCC[C@H](NC(C)=O)C(=O)N[C@H]1CCC(=O)NC[C@@H](C(=O)N[C@@H](Cc2c[nH]c3ccccc23)C(N)=O)NC(=O)[C@H](CCCNC(=N)N)NC(=O)[C@@H](Cc2ccccc2)NC(=O)[C@H](Cc2c[nH]cn2)NC1=O [PL8177]
tmax ([1]; rat F, 1.0 mg/kg sc daily, Day 14 (truncated curve, 3 data points)): 30 min | tmax ([1]; rat F, 1.0 mg/kg sc daily, Day 28): 30 min | tmax ([1]; rat F, 5.0 mg/kg sc daily, Day 14 (truncated curve, 3 data points)): 60 min | tmax ([1]; rat F, 25.0 mg/kg sc daily, Day 14 (truncated curve, 3 data points)): 30 min | tmax ([1]; rat F, 25.0 mg/kg sc daily, Day 28): 30 min | tmax ([1]; rat M, 1.0 mg/kg sc daily, Day 1): 30 min | tmax ([1]; rat M, 1.0 mg/kg sc daily, Day 14 (truncated curve, 3 data points)): 30 min | tmax ([1]; rat M, 1.0 mg/kg sc daily, Day 28): 30 min | tmax ([1]; rat M, 5.0 mg/kg sc daily, Day 14 (truncated curve, 3 data points)): 60 min | tmax ([1]; rat M, 5.0 mg/kg sc daily, Day 28): 30 min | tmax ([1]; rat M, 25.0 mg/kg sc daily, Day 28): 15 min | F (bioavailability) ([2]; 1 mg/kg sc versus iv): 0.63 | t½ ([2]; single 1 mg/kg iv): 12 min | AUC∞ ([2]; single 1 mg/kg iv): 753 ng·h/mL | Cmax ([2]; single 1 mg/kg sc): 703 ng/mL | tmax ([2]; single 1 mg/kg sc): 4.98 min | t½ ([2]; single 1 mg/kg sc): 15.6 min | AUC∞ ([2]; single 1 mg/kg sc): 476 ng·h/mL | Cmax ([2]; single 3 mg/kg sc): 2440 ng/mL | tmax ([2]; single 3 mg/kg sc): 15 min | t½ ([2]; single 3 mg/kg sc): 30 min | AUC∞ ([2]; single 3 mg/kg sc): 1727 ng·h/mL | Accumulation ratio (Rac), AUClast day 28/AUClast day 1 ([3]; 1.5- and 9.0-mg doses as printed): 0.8 | Accumulation ratio (Rac), AUClast day 28/AUClast day 1 ([3]; 40-mg dose): 1.8 | Difference between mean Cmax and AUClast values, multiple-dose versus single-dose ([3]; sc): < 2 fold | AUC(0-t) ([4]; both, plasma, sc, 0.1 mg): 2.7 ng·h/mL | tmax ([4]; both, plasma, sc, 0.1 mg): 36 min | AUC(0-inf) [4, 5]: 3.5 ng·h/mL | CL/F ([4]; both, plasma, sc, 0.1 mg, CL/F, single 0.1 mg sc, mean (SD), n=4): 497 mL/min | Cmax ([4]; both, plasma, sc, 0.1 mg, Cmax, single 0.1 mg sc, mean (SD), n=4): 2.3 ng/mL | Vd/F [4, 5]: 36.1 L | half-life [4, 5]: 54 min | AUC(0-t) ([4]; both, plasma, sc, 0.5 mg): 19.9 ng·h/mL | tmax ([4]; both, plasma, sc, 0.5 mg): 30 min | AUC(0-inf) [4, 6]: 22.4 ng·h/mL | CL/F ([4]; both, plasma, sc, 0.5 mg, CL/F, single 0.5 mg sc, mean (SD), n=4): 477 mL/min | Cmax ([4]; both, plasma, sc, 0.5 mg, Cmax, single 0.5 mg sc, mean (SD), n=4): 8.2 ng/mL | Vd/F ([4]; both, plasma, sc, 0.5 mg, single 0.5 mg sc, mean (SD), n=2): 74.4 L | half-life [4, 6]: 168 min | AUC(0-t) ([4]; both, plasma, sc, 1 mg): 40.3 ng·h/mL | tmax ([4]; both, plasma, sc, 1 mg): 36 min | AUC(0-inf) [4, 7]: 46.2 ng·h/mL | CL/F ([4]; both, plasma, sc, 1 mg, CL/F, single 1.0 mg sc, mean (SD), n=6): 382 mL/min | Cmax ([4]; both, plasma, sc, 1 mg, Cmax, single 1.0 mg sc, mean (SD), n=6): 17.4 ng/mL | Vd/F ([4]; both, plasma, sc, 1 mg, single 1.0 mg sc, mean (SD), n=3): 173 L | Vd/F ([4]; both, plasma, sc, 1 mg, single 1.0 mg sc, median, n=3): 186 L | half-life [4, 7]: 402 min | AUC(0-t) ([4]; both, plasma, sc, 3 mg): 137 ng·h/mL | AUC(0-inf) [4, 8]: 163 ng·h/mL | CL/F ([4]; both, plasma, sc, 3 mg, CL/F, single 3.0 mg sc, mean (SD), n=6): 322 mL/min | CL/F ([4]; both, plasma, sc, 3 mg, CL/F, single 3.0 mg sc, median, n=6): 307 mL/min | Cmax ([4]; both, plasma, sc, 3 mg, Cmax, single 3.0 mg sc, median, n=6): 49.1 ng/mL | Vd/F ([4]; both, plasma, sc, 3 mg, single 3.0 mg sc, mean (SD), n=4): 375 L | Vd/F ([4]; both, plasma, sc, 3 mg, single 3.0 mg sc, median, n=4): 394 L | half-life ([4]; both, plasma, sc, 3 mg, single 3.0 mg sc, geometric mean, n=6): 912 min | half-life ([4]; both, plasma, sc, 3 mg, single 3.0 mg sc, mean (SD), n=6): 1170 min | half-life [4, 8]: 738 min | AUC(0-t) ([4]; both, plasma, sc, 5 mg): 226 ng·h/mL | tmax ([4]; both, plasma, sc, 5 mg): 48 min | AUC(0-inf) [4, 9]: 240 ng·h/mL | CL/F ([4]; both, plasma, sc, 5 mg, CL/F, single 5.0 mg sc, mean (SD), n=6): 355 mL/min | Cmax ([4]; both, plasma, sc, 5 mg, Cmax, single 5.0 mg sc, mean (SD), n=6): 87.8 ng/mL | Vd/F [4, 9]: 502 L | half-life [4, 9]: 978 min | Median time for last measurable concentration ([4]; 0.1-mg dose): 2 h | Median time for last measurable concentration ([4]; 0.5-mg dose): 6 h | Median time for last measurable concentration ([4]; 1-mg dose): 16 h | Median time for last measurable concentration ([4]; 3-mg dose): 30 h | Median time for last measurable concentration ([4]; 5-mg dose): 48 h | AUC0–t [4, 10]: 2.6 ng·h/mL | AUC∞ [4, 10]: 3.4 ng·h/mL | AUC∞/dose [4, 10]: 34.2 ng·h/mL/mg | CL/F [4, 10]: 487 mL/min | Cmax [4, 10]: 2.2 ng/mL | Cmax/dose [4, 10]: 22.1 ng/mL/mg | t½ [4, 10]: 48 min | AUC∞/dose ([4]; single 0.1 mg sc, mean (SD), n=4): 34.9 (7.82) ng·h/mL/mg
